High-throughput results (PubChem)
MrgX1 allo act: allosterically activates human MrgX1 receptor signaling | AID 588675 | B-score at 10 µM | 310,000 compounds, 0.63% hits | Q96LB2 | MrgX1-HEK293, Fluo-4 calcium flux, FDSS; stronger effect = higher value;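 active = plate-corrected calcium response at least 3 library SD above typical, normal starting fluorescence, not activating the receptor alone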;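 note: compound read alongside a low EC10 to EC30 dose of BAM8-22 agonist; peak minus trough fluorescence over baseline measured at the second addition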
MrgX1 antagonist: blocks BAM8-22 activation of human MrgX1 receptor | Q96LB2 | MRGX1-HEK293 calcium flux, Fluo-4, BAM8-22 antagonism; stronger effect = lower value | B-score at 10 µM | 310,000 compounds, 1.3% hits | AID 588676;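 active = calcium-response B-score plate-corrected more than 3 library SD below zero, starting fluorescence within 5 deviations, no agonist response on first addition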;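 note: peak minus trough fluorescence over baseline after final BAM8-22 challenge near maximal dose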
RGS4 block: inhibitors of human RGS4 | 310,000 compounds, 0.45% hits | AID 463165 | HEK293 M3R/RGS4 inducible, Fluo-4 calcium flux; stronger effect = higher value; triggered by carbachol at its EC20 | P49798 | B-score at 10 µM;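 active = B-score, a plate-corrected calcium signal, over three deviations above library mean, with baseline fluorescence within five deviations of library mean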;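 note: RGS4 expression induced by doxycycline in cells with stable M3 receptor; B-score is computed from the integrated fluorescence ratio over baseline after carbachol; higher B-score means a larger calcium signal and so more RGS4 inhibition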
Target sequence (P49798 whole entry, looked up): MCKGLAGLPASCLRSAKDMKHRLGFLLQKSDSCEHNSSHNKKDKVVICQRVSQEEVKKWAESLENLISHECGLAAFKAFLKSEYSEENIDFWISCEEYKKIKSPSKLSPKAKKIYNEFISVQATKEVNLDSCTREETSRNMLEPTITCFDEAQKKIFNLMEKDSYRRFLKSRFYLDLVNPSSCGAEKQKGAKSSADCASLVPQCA
MrgX1 agonist: agonists of human MrgX1 receptor; Q96LB2; MrgX1-HEK293 cells, Fluo-4 calcium fluorescence, agonist mode; stronger effect = higher value; B-score at 10 µM; 310,000 compounds, 0.44% hits; AID 588627;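 active = calcium response B-score plate-corrected fluorescence ratio at least 3 library SD, with starting fluorescence B-score inside 5 SD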
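Assay system: MrgX1-expressing HEK293 cells / Amount: fifteen thousand cells per well / Doses: test compound in the initial addition of three / Timing: cells plated overnight, dye loaded 0.5 h 37 °C, 0.5 h room temperature / Technique: kinetic calcium dye fluorescence, Fluo-4 NW / Control set: positive and negative controls per plate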
RGS4 act: potentiators or activators of RGS4 | B-score at 10 µM | 310,000 compounds, 0.92% hits | AID 463111 | HEK293 M3R/inducible RGS4, carbachol calcium flux Fluo4; stronger effect = lower value;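 active = B-score of the integrated calcium signal more than 4 SD below the library mean, with starting fluorescence not abnormally high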;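 note: negative B-score means reduced calcium response which marks RGS4 activation or potentiation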
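Test system: HEK293 cells with stable M3R and inducible RGS4; also added: carbachol at ECmax as muscarinic agonist stimulus; schedule: dye loading 30 min 37 °C, buffer rest 30 min RT; technique: kinetic calcium fluorescence imaging with Fluo4-AM dye, 2 µM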
Of the large screens only hits and unclear results are named; the others gave an inactive call. Hits are enriched below; roughly 3.5% of the tested compounds scored in any of these assays.

CCCCOc1ccc(C2=CSC3=NCCN23)cc1[N+](=O)[O-]	RGS4 act -7.36
Nc1ccc(NC(=O)c2ccco2)c(Cl)c1	none
O=C(O)C(Cc1ccccc1)n1cccc1 (stereo not given)	none
CN(C)CCCN(C(=O)CCSc1ccccc1)c1nc2cc3c(cc2s1)OCO3	none
CC(O/N=C\c1ccccc1O)C(=O)Nc1ccccc1C(=O)N1CCOCC1 (stereo not given)	none
CCOc1cc(/C=C(\C#N)C(=O)Nc2cccc(C(=O)O)c2)ccc1OCc1ccccc1Cl	RGS4 act -8.57
COc1ccc(/C=N/Nc2snc(SC)c2C#N)cc1OC	none
COC1(OC)C(/C=C/c2ccc(Cl)cc2)C(C#N)(C#N)C1(OC)OC (stereo not given)	MrgX1 allo act 8.5
CC(C)Cc1nnc(NC(=O)CCS(=O)(=O)c2ccc(Cl)cc2)s1	none
Cc1nnc(SCc2cc(=O)[nH]c(/N=C(\N)Nc3ccccc3Sc3ccccc3)n2)s1	RGS4 act -7.4
Cc1c(C)n2c(SCC(=O)N3CCOCC3)nnc2[nH]c1=O	none
CCn1ccc(-c2ccccc2)c(C#N)c1=O	none
Cc1cc(C)nc(NS(=O)(=O)c2ccc(N=Cc3c(C)[nH]n(-c4ccccc4)c3=O)cc2)n1	none
CCNc1ccc(Br)cc(C(=O)/C=C/c2ccccc2Cl)c1=O	MrgX1 antagonist -6
CC(=O)O[C@@H]1C[C@H]2C(C)(C)C(=O)C=C[C@]2(C)[C@H]2CC[C@@]3(C)[C@H](c4ccoc4)OC(=O)[C@H]4O[C@]43[C@@]21C	MrgX1 allo act 9.75
O=C(O)/C=C/c1ccc([N+](=O)[O-])o1	MrgX1 antagonist -5.2
Cc1ccc(NC(=O)Nc2cccc([N+](=O)[O-])c2)cc1F	MrgX1 antagonist -6.1
COCC(C)NC(=O)CSc1nc2ccccc2n1CCc1ccccc1 (stereo not given)	MrgX1 agonist 28
COc1cc(/C=C2/SC(=S)N(C)C2=O)ccc1OC(=O)c1ccco1	MrgX1 antagonist -5
CN1C(=O)/C(=C\C=C2/CCCN2C)N(C)C1=S	none
O=C(NC(Nc1nc2ccc([N+](=O)[O-])cc2s1)(C(F)(F)F)C(F)(F)F)c1ccccc1Cl	MrgX1 antagonist -5.5
NC(N)=N/N=C/c1ccc(OS(=O)(=O)c2ccccc2)cc1	MrgX1 agonist 30, RGS4 act -8.4
CC1(c2nnc(-c3cccc(Cl)c3)o2)CC(c2cccnc2)=NO1 (stereo not given)	none
COc1cccc2cc(C(=O)NC3CC4CCC3C4)oc12 (stereo not given)	none
COc1ccc(N2CCN(C(CNC(=O)C(=O)NCCCn3ccnc3)c3ccco3)CC2)cc1 (stereo not given)	MrgX1 antagonist -4.9
Cc1ccc(-c2ccc(/C=C(\C#N)C(=O)Nc3cc(C)nn3-c3ccccc3)o2)cc1	RGS4 act -8.55
CCCOCC(O)CCc1n[nH]c(=S)n1-c1ccccc1 (stereo not given)	none
NC(=O)C(CC(=O)O)NC(=O)[C@@H]1CCOc2c(I)cc([N+](=O)[O-])cc2C(=O)N[C@@H](CCC(=O)O)C(=O)N[C@@H](CO)C(=O)N1 (stereo not given in full)	MrgX1 antagonist -6.1 (no result: RGS4 block, RGS4 act)
Cc1ccc(CCN2CC(C(=O)NCCCOC(C)C)CC2=O)cc1 (stereo not given)	MrgX1 antagonist -4.5
O=C(CO/N=C1\CCCc2nonc21)Nc1ccccc1Cl	MrgX1 allo act 13.6
Cc1csc(NC(=O)C2=NN(c3ccccc3)C(=O)CC2)n1	none
CCC(CC)NC(=O)Cc1ccc(F)cc1	none
O=[N+]([O-])c1ccc2nc(NS(=O)(=O)c3ccc(Cl)cc3)sc2c1	MrgX1 allo act 11
COc1cc(C2OC(=O)C3C(c4ccc(OC(C)=O)c(OC)c4)OC(=O)C23)ccc1OC(C)=O (stereo not given)	none
Cc1ccc2nc(/C(C#N)=C/c3ccccc3C(=O)O)[nH]c2c1	none
